Values after ≈ are worked out from the molar mass of the structure shown.
How the values were obtained:
[1] = test system: Mycobacterium tuberculosis; assay: Modulation factor, ratio of refampin MIC to compound MIC for Mycobacterium tuberculosis H37Rv ATCC 27294T at 128 ug/ml in presence of refampin; format: functional
[2] = test system: Mycolicibacterium smegmatis; assay: Anti-tubercular activity against Mycobacterium smegmatis MC2 155 ATCC 700084 after 3 days by microdilution method; format: functional; details: MC2 155 ATCC 700084, 72 h
How it was run: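 M. smegmatis mc2155 grown in MB7H9 + 10% OADC at 37 °C with shaking to OD600 0.8. Inoculum set to 0.5 McFarland, diluted 1:100, and mixed 1:1 with two-fold serial dilutions in MB7H9. Plates incubated 3 days at 37 °C with growth and sterility controls. MIC taken as the lowest concentration with no visible growth.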

[3] = test system: Mycobacterium tuberculosis; assay: Antibacterial activity against Mycobacterium tuberculosis H37Rv ATCC 27294T assessed as rifampin MIC at 32 ug/ml after 7 days by microdilution checkerboard assay; format: functional; details: 168 h
How it was run: (§1)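 M. tuberculosis H37Rv grown in MB7H9 + 10% OADC at 37 °C to OD600 0.8; plates inoculated at 10^5 CFU/ml. Rifampicin two-fold serially diluted across columns, test compound two-fold diluted down rows (two-dimensional checkerboard). Sealed, 37 °C for seven days, then MTT added and incubated overnight. MIC read as no colour change. Triplicate.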

[4] = test system: Mycobacterium tuberculosis; assay: Antibacterial activity against Mycobacterium tuberculosis H37Rv ATCC 27294T assessed as isoniazid MIC at 64 ug/ml after 7 days by microdilution checkerboard assay; format: functional; details: 168 h
How it was run: (§2)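 Two-dimensional checkerboard in H37Rv at 10^5 CFU/ml in MB7H9/OADC. Partner drug (amikacin, EtBr, isoniazid, ofloxacin or rifampin) two-fold serially diluted across columns 3-11. Test compound two-fold serially diluted down rows 2-6. Plates incubated 7 days at 37 °C, then MTT added overnight. […] Run in triplicate.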

[5] = test system: Mycobacterium tuberculosis; assay: Antibacterial activity against Mycobacterium tuberculosis H37Rv ATCC 27294T assessed as ethidium bromide MIC at 64 ug/ml after 7 days by microdilution checkerboard assay; format: functional; details: 168 h; how it was run: as §2
[6] = test system: Mycobacterium tuberculosis; assay: Antibacterial activity against Mycobacterium tuberculosis H37Rv ATCC 27294T assessed as ethidium bromide MIC at 2 ug/ml after 7 days by microdilution checkerboard assay; format: functional; details: 168 h; how it was run: as §2
[7] = test system: Mycobacterium tuberculosis; assay: Modulation factor, ratio of ethidium bromide MIC to compound MIC for Mycobacterium tuberculosis H37Rv ATCC 27294T at 128 ug/ml in presence of ethidium bromide; format: functional
[8] = test system: Mycobacterium tuberculosis; assay: Antibacterial activity against Mycobacterium tuberculosis H37Rv ATCC 27294T assessed as ofloxacin MIC at 2 ug/ml after 7 days by microdilution checkerboard assay; format: functional; details: 168 h; how it was run: as §2
[9] = test system: Mycobacterium tuberculosis; assay: Antibacterial activity against Mycobacterium tuberculosis H37Rv ATCC 27294T assessed as ofloxacin MIC at 128 ug/ml after 7 days by microdilution checkerboard assay; format: functional; details: 168 h; how it was run: as §2
[10] = test system: Mycobacterium tuberculosis; assay: Modulation factor, ratio of isoniazid MIC to compound MIC for Mycobacterium tuberculosis H37Rv ATCC 27294T at 128 ug/ml in presence of isoniazid; format: functional
[11] = test system: Mycobacterium tuberculosis; assay: Antibacterial activity against Mycobacterium tuberculosis H37Rv ATCC 27294T assessed as ofloxacin MIC at 4 ug/ml after 7 days by microdilution checkerboard assay; format: functional; details: 168 h; how it was run: as §2
[12] = test system: Mycobacterium tuberculosis; assay: Antibacterial activity against Mycobacterium tuberculosis H37Rv ATCC 27294T assessed as ofloxacin MIC at 32 ug/ml after 7 days by microdilution checkerboard assay; format: functional; details: 168 h; how it was run: as §2
[13] = test system: Mycobacterium tuberculosis; assay: Antibacterial activity against Mycobacterium tuberculosis H37Rv ATCC 27294T assessed as isoniazid MIC at 4 ug/ml after 7 days by microdilution checkerboard; format: functional; details: 168 h; how it was run: as §2
[14] = test system: Mycobacterium tuberculosis; assay: Antibacterial activity against Mycobacterium tuberculosis H37Rv ATCC 27294T assessed as ofloxacin MIC at 16 ug/ml after 7 days by microdilution checkerboard assay; format: functional; details: 168 h; how it was run: as §2
[15] = test system: Mycobacterium tuberculosis; assay: Antibacterial activity against Mycobacterium tuberculosis H37Rv ATCC 27294T assessed as ofloxacin MIC at 8 ug/ml after 7 days by microdilution checkerboard assay; format: functional; details: 168 h; how it was run: as §2
[16] = test system: Mycobacterium tuberculosis; assay: Modulation factor, ratio of ofloxacin MIC to compound MIC for Mycobacterium tuberculosis H37Rv ATCC 27294T at 128 ug/ml in presence of ofloxacin; format: functional
[17] = Cytotoxicity against human MDM assessed as cell viability after 3 days by Alamar blue dye-based fluorocytometric analysis relative to control; details: 72 h
[18] = test system: Mycobacterium tuberculosis; assay: Modulation factor, ratio of refampin MIC to compound MIC for Mycobacterium tuberculosis H37Rv ATCC 27294T at 64 ug/ml in presence of refampin; format: functional
[19] = test system: Mycobacterium tuberculosis; assay: Antibacterial activity against Mycobacterium tuberculosis H37Rv ATCC 27294T assessed as ethidium bromide MIC at 8 ug/ml after 7 days by microdilution checkerboard assay; format: functional; details: 168 h; how it was run: as §2
[20] = test system: Mycobacterium tuberculosis; assay: Anti-tubercular activity against Mycobacterium tuberculosis H37Rv ATCC 27294T after 7 days by mircodilution method; format: functional; details: 168 h
How it was run: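 H37Rv grown static in MB7H9 + 10% OADC at 37 °C to OD600 0.8, then diluted to about 10^5 cells/ml. Mixed 1:1 with two-fold serial dilutions in MB7H9/OADC and incubated 7 days at 37 °C. MTT added to final 2.5% and plates incubated overnight. MIC is the lowest concentration with no colour change. Run in triplicate.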

[21] = test system: Mycobacterium tuberculosis; assay: Antibacterial activity against Mycobacterium tuberculosis H37Rv ATCC 27294T assessed as ethidium bromide MIC at 128 ug/ml after 7 days by microdilution checkerboard assay; format: functional; details: 168 h; how it was run: as §2
[22] = test system: Mycobacterium tuberculosis; assay: Antibacterial activity against Mycobacterium tuberculosis H37Rv ATCC 27294T assessed as isoniazid MIC at 16 ug/ml after 7 days by microdilution checkerboard assay; format: functional; details: 168 h; how it was run: as §2
[23] = test system: Mycobacterium tuberculosis; assay: Antibacterial activity against Mycobacterium tuberculosis H37Rv ATCC 27294T assessed as rifampin MIC at 64 ug/ml after 7 days by microdilution checkerboard assay; format: functional; details: 168 h; how it was run: as §1
[24] = test system: Mycobacterium tuberculosis; assay: Antibacterial activity against Mycobacterium tuberculosis H37Rv ATCC 27294T assessed as amikacin MIC at 4 ug/ml after 7 days by microdilution checkerboard assay; format: functional; details: 168 h; how it was run: as §2
[25] = test system: Mycobacterium tuberculosis; assay: Antibacterial activity against Mycobacterium tuberculosis H37Rv ATCC 27294T assessed as rifampin MIC at 8 ug/ml after 7 days by microdilution checkerboard assay; format: functional; details: 168 h; how it was run: as §1
[26] = test system: Mycobacterium tuberculosis; assay: Antibacterial activity against Mycobacterium tuberculosis H37Rv ATCC 27294T assessed as ofloxacin MIC at 64 ug/ml after 7 days by microdilution checkerboard assay; format: functional; details: 168 h; how it was run: as §2
[27] = test system: Mycobacterium tuberculosis; assay: Antibacterial activity against Mycobacterium tuberculosis H37Rv ATCC 27294T assessed as isoniazid MIC at 2 ug/ml after 7 days by microdilution checkerboard assay; format: functional; details: 168 h; how it was run: as §2
[28] = test system: Mycobacterium tuberculosis; assay: Antibacterial activity against Mycobacterium tuberculosis H37Rv ATCC 27294T assessed as amikacin MIC at 8 ug/ml after 7 days by microdilution checkerboard assay; format: functional; details: 168 h; how it was run: as §2
[29] = test system: Mycobacterium tuberculosis; assay: Antibacterial activity against Mycobacterium tuberculosis H37Rv ATCC 27294T assessed as rifampin MIC at 2 ug/ml after 7 days by microdilution checkerboard assay; format: functional; details: 168 h; how it was run: as §1
[30] = test system: Mycobacterium tuberculosis; assay: Antibacterial activity against Mycobacterium tuberculosis H37Rv ATCC 27294T assessed as isoniazid MIC at 128 ug/ml after 7 days by microdilution checkerboard assay; format: functional; details: 168 h; how it was run: as §2

## CCCSc1nnc(COc2ccccc2C2=NOC(c3ccc(Cl)cc3Cl)C2)n1NC(=O)CCl (stereo not given)
[1]
  Ratio: 64
[2]
  MIC: 4 µg/mL (≈ 7.21 µM)
[3]
  MIC: 0.5 µg/mL
[4]
  MIC: 0.1 µg/mL
[5]
  MIC: 6.25 µg/mL
[6]
  MIC: 12.5 µg/mL
[7]
  Ratio: 32
[8]
  MIC: 2 µg/mL
[9]
  MIC: 0.625 µg/mL
[10]
  Ratio: 64
[11]
  MIC: 2 µg/mL
[12]
  MIC: 1 µg/mL
[13]
  MIC: 0.1 µg/mL
[14]
  MIC: 1 µg/mL
[15]
  MIC: 1 µg/mL
[16]
  Ratio: 32
[17]
  IC50: 28.7 µg/mL (≈ 51.7 µM)
[18]
  Ratio: 4
[19]
  MIC: 12.5 µg/mL
[20]
  MIC: 64 µg/mL (≈ 115 µM)
[21]
  MIC: 0.39 µg/mL
[22]
  MIC: 0.1 µg/mL
[23]
  MIC: 0.25 µg/mL
[24]
  MIC: 1 µg/mL
[25]
  MIC: 0.5 µg/mL
[26]
  MIC: 1 µg/mL
[27]
  MIC: 0.1 µg/mL
[28]
  MIC: 1 µg/mL
[29]
  MIC: 0.5 µg/mL
[30]
  MIC: 0.00156 µg/mL

Source: ChEMBL document CHEMBL3758168, “Hybrid triazoles: Design and synthesis as potential dual inhibitor of growth and efflux inhibition in tuberculosis” (Eur J Med Chem, 2016)
